# The source made the active and inactive calls. No cut-off for these calls is given here.
# Columns and labels:
# [1] = system: Pichia kudriavzevii; assay: Ratio of MIC at 24 hrs to MIC at 48 hrs for Candida krusei ATCC 14243; format: functional
# How it was run: (§1)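 MICs by EUCAST broth microdilution, with the update for non-fermenting yeasts, incubated at 37 °C. Read at 24, 48 and 72 h as the lowest concentration preventing visible growth.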
# [2] = system: Candida parapsilosis; assay: Ratio of MIC at 24 hrs to MIC at 48 hrs for Candida parapsilosis 64E; format: functional; how it was run: as §1
# [3] = system: Candida albicans; assay: Antifungal activity against Candida albicans 4T up to 96 hrs by broth dilution assay; format: functional, organism-based
# [4] = system: Candida albicans; assay: Upregulation of PDR16 gene expression in Candida albicans SC5314 at 3 uM after 15 mins by microarray method relative to control; format: functional
# How it was run: (§2)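 Log-phase C. albicans SC5314 in liquid YEPD exposed to 3 µM final for 15 or 45 min; untreated controls taken at the same time points. Three biological replicates. RNA extracted by glass-bead/phenol-chloroform method and integrity checked. One-color Cy3-labeled cRNA (600 ng) hybridized 17 h at 65 °C to 8 × 15K arrays. Expression expressed as fold change versus control.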
# [5] = system: Candida albicans; assay: Upregulation of orf19.4907 gene expression in Candida albicans SC5314 at 3 uM after 15 mins by microarray method relative to control; format: functional
# How it was run: (§3)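 Log-phase cultures in liquid YEPD were exposed to 3 µM compound (final) for 15 or 45 min, with untreated controls sampled at the same times, in three biological replicates. Total RNA was extracted by glass-bead/phenol-chloroform disruption and integrity-checked. One-color Cy3-labelled cRNA (600 ng) was hybridized for 17 h at 65 °C to 8 × 15K arrays, and fold change was taken versus control.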
# [6] = system: Candida albicans; assay: Upregulation of orf19.7336 gene expression in Candida albicans SC5314 at 3 uM after 15 mins by microarray method relative to control; format: functional; how it was run: as §3
# [7] = system: Candida albicans; assay: Upregulation of orf19.3089 gene expression in Candida albicans SC5314 at 3 uM after 15 mins by microarray method relative to control; format: functional; how it was run: as §3
# [8] = system: Candida albicans; assay: Upregulation of ARE2 gene expression in Candida albicans SC5314 at 3 uM after 15 mins by microarray method relative to control; format: functional; how it was run: as §2
# [9] = system: Candida albicans; assay: Upregulation of orf19.4907 gene expression in Candida albicans SC5314 at 3 uM after 45 mins by microarray method relative to control; format: functional; how it was run: as §3
# [10] = system: Candida albicans; assay: Upregulation of RTA2 gene expression in Candida albicans SC5314 at 3 uM after 45 mins by microarray method relative to control; format: functional; how it was run: as §2
# [11] = system: Candida albicans; assay: Upregulation of FCR1 gene expression in Candida albicans SC5314 at 3 uM after 45 mins by microarray method relative to control; format: functional; how it was run: as §2
# [12] = system: Candida albicans; assay: Upregulation of TAC1 gene expression in Candida albicans SC5314 at 3 uM after 45 mins by microarray method relative to control; format: functional; how it was run: as §2
# [13] = system: Candida albicans; assay: Upregulation of orf19.3089 gene expression in Candida albicans SC5314 at 3 uM after 45 mins by microarray method relative to control; format: functional; how it was run: as §3
# [14] = system: Pichia kudriavzevii; assay: Antifungal activity against Candida krusei ATCC 14243 measured at 24 hrs by broth dilution assay; format: functional; conditions: ATCC 14243, 24 h
# How it was run: (§4)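 EUCAST broth microdilution, including the update for non-fermenting yeasts (Cryptococcus, Geotrichum), on clinical and reference yeast isolates. Incubated at 37 °C and read at 24, 48 and 72 h. MIC taken as the lowest concentration with no visible growth. For Cryptococcus and Geotrichum, MICs were read only once growth was visible in the control row.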
# [15] = system: Pichia kudriavzevii; assay: Antifungal activity against Candida krusei 193T measured at 72 hrs by broth dilution assay; format: functional; how it was run: as §4
# [16] = system: Candida parapsilosis; assay: Antifungal activity against Candida parapsilosis ATCC 34136 measured at 24 hrs by broth dilution assay; format: functional; conditions: Lodderomyces parapsilosis, ATCC 34136, 24 h; how it was run: as §4
# [17] = system: Candida parapsilosis; assay: Antifungal activity against Candida parapsilosis ATCC 34136 measured at 72 hrs by broth dilution assay; format: functional; conditions: Lodderomyces parapsilosis, ATCC 34136, 72 h; how it was run: as §4
# [18] = system: Candida parapsilosis; assay: Antifungal activity against Candida parapsilosis 81E measured at 24 hrs by broth dilution assay; format: functional; conditions: Lodderomyces parapsilosis; how it was run: as §4
# [19] = system: Candida parapsilosis; assay: Antifungal activity against Candida parapsilosis 81E measured at 48 hrs by broth dilution assay; format: functional; conditions: Lodderomyces parapsilosis; how it was run: as §4
# [20] = system: Nakaseomyces glabratus; assay: Antifungal activity against Candida glabrata 70 measured at 48 hrs by broth dilution assay; format: functional; conditions: Nakaseomyces glabratus, 70, 48 h; how it was run: as §4
# [21] = system: Candida tropicalis; assay: Antifungal activity against Candida tropicalis 86E measured at 72 hrs by broth dilution assay; format: functional; how it was run: as §4
# [22] = system: Magnusiomyces capitatus; assay: Antifungal activity against Geotrichum capitatum measured at 72 hrs by broth dilution assay; format: functional; how it was run: as §4
structure (smiles),measurement,setting,value
C/C=C/CNC(=N)NCCCCCCCCN1CCCCCCCCNC(=N)NC1=O,Ratio,[1],8
same,Ratio,[2],2
same,Activity,[3],Active
same,fold change (FC),[4],4.43
same,fold change (FC),[5],3.9
same,fold change (FC),[6],2.8
same,fold change (FC),[7],2.39
same,fold change (FC),[8],2.11
same,fold change (FC),[9],5.3
same,fold change (FC),[10],2.93
same,fold change (FC),[11],5.88
same,fold change (FC),[12],3.38
same,fold change (FC),[13],2.63
same,MIC,[14],10 µM
same,MIC,[15],80 µM
same,MIC,[16],10 µM
same,MIC,[17],80 µM
same,MIC,[18],20 µM
same,MIC,[19],40 µM
same,MIC,[20],> 80 µM
same,MIC,[21],5 µM
same,MIC,[22],10 µM

# Source: ChEMBL document CHEMBL3808283, “Biological Characterization and in Vivo Assessment of the Activity of a New Synthetic Macrocyclic Antifungal Compound” (J Med Chem, 2016)
